In data set [1] the target is T1, Calcium release-activated calcium channel protein 1 (Homo sapiens, UniProt Q96D31). In words: Inhibition of […] Orai1-medited store operated calcium entry in human MDA-MB-231 cells at 10 uM pretreated for 15 mins followed by BAPTA addition by PBX dye based FLIPR assay relative to control. The class given is cell-based. The method, boiled down:
(§1)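 MDA-MB-231 cells seeded 2×10^3/well and used 3 days later. Loaded 1 h at 37 °C with 2 µM PBX calcium dye, 5% signal enhancer and 500 µM probenecid in PSS, pH 7.3. Compound pretreated 15 min at room temperature. Then 500 µM BAPTA, 10 µM CPA, and 0.5 mM CaCl2 700 s after CPA. Read-out: peak 2 height as % inhibition vs DMSO. 95% CI, n = 4.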
Target sequence in this assay (Q96D31 whole entry, looked up): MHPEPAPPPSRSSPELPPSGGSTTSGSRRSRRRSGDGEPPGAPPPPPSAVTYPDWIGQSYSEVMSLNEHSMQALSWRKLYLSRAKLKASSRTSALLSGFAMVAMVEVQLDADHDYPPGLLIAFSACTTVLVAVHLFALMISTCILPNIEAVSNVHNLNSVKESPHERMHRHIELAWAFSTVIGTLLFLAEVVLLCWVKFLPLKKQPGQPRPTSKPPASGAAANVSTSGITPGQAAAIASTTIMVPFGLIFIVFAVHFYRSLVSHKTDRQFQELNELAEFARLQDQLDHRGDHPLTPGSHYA

The test system of a further data set is MDA-MB-231. Kind of data set: Inhibition of endoplasmic reticulum calcium channel in human MDA-MB-231 cells assessed as reduction in endoplasmic reticulum intracellular calcium release at 100 uM pretreated for 15 mins followed by SERCA inhibitor CPA addition measured after 700 secs by PBX dye based FLIPR assay relative to control. The class given is cell-based. In short, it runs like this:
(§2)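 Same MDA-MB-231 PBX-dye FLIPR protocol: 15 min compound pretreatment at room temperature, then BAPTA (500 µM) and CPA (10 µM) to deplete ER stores. Peak 1 height after CPA addition (ER Ca2+ release) expressed as % inhibition relative to the DMSO control. Excitation 470–495 nm, emission 515–575 nm.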
For orientation: A change in cytosolic calcium serves as a functional read-out for many receptors and channels.

In data set [2] the target is T1, Calcium release-activated calcium channel protein 1. Kind of data set: Inhibition of […] Orai1-medited store operated calcium entry in human MDA-MB-231 cells at 100 uM pretreated for 15 mins followed by BAPTA addition by PBX dye based FLIPR assay relative to control. The data set is classed as cell-based. The method, boiled down:
as §1
Target sequence in this assay (Q96D31 whole entry, looked up): as above

A short description of data set [3]: Stability of the compound in M1/M0 H2O. The data set is classed as ADME.
Another data set addresses hERG (KCNH2) (Homo sapiens, UniProt Q12809). Kind of data set: Inhibition of human ERG at 10 uM relative to control.
In data set [4] the target is Transient receptor potential cation channel subfamily V member 1 (Rattus norvegicus) (UniProt O35433). Kind of data set: Inhibition of rat TRPV1 expressed in HEK293 cells assessed as reduction in capsaicin-induced calcium flux up to 100 uM pretreated for 300 secs followed by capsaicin addition by calcium 4-dye based FLIPR assay. The class given is cell-based. In short, it runs like this:
(§3)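 HEK293 cells transfected with rat TRPV1 or rat TRPM8 plasmid using Lipofectamine 2000, plated at 10,000/well and assayed 48 h after transfection. Calcium 4 dye loaded 30 min at 37 °C in PSS with 1.8 mM CaCl2. Compound added 300 s before agonist: capsaicin 100 nM for TRPV1, menthol 100 µM for TRPM8. Fluorescence read on FLIPR.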

In data set [5] the target is Voltage-dependent L-type calcium channel subunit alpha-1C (Homo sapiens, UniProt Q13936). In words: Inhibition of Cav1.2 (unknown origin) up to 100 uM.
For data set [6], the target named is Voltage-dependent N-type calcium channel subunit alpha-1B (Homo sapiens) (UniProt Q00975). Kind of data set: Inhibition of Cav2.2 in human SH-SY5Y cells assessed as reduction in KCl/CaCl2-induced calcium flux up to 100 uM pretreated for 300 secs followed by KCl/CaCl2 addition measured in presence of nifedipine by calcium 4-dye based FLIPR assay. The data set is classed as cell-based. The method, boiled down: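 SH-SY5Y cells plated at 50,000/well and used 48 h later. Loaded 30 min at 37 °C/5% CO2 with Calcium 4 dye in PSS containing 1.8 mM CaCl2. Nifedipine 10 µM present. Compound added 300 s before stimulation with KCl (90 mM)/CaCl2 (5 mM). Calcium flux read on FLIPR.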

Data set [7] deals with Transient receptor potential cation channel subfamily M member 8 (Rattus norvegicus) (UniProt Q8R455). In words: Inhibition of rat TRPM8 expressed in HEK293 cells assessed as reduction in menthol-induced calcium flux up to 100 uM pretreated for 300 secs followed by menthol addition by calcium 4-dye based FLIPR assay. The data set is classed as cell-based. In short, it runs like this:
as §3

Data set [8] in a line: Solubility of the compound in alpha minimum essential medium. The class given is physicochemical.
The nature of data set [9]: Half life in mouse liver microsomes. The class given is ADME, microsome. (In general: Liver microsomes are a subcellular fraction often used to study metabolism.)
The target of data set [10] is Voltage-dependent L-type calcium channel subunit alpha-1D (Homo sapiens) (UniProt Q01668). Kind of data set: Inhibition of Cav1.3 (unknown origin) up to 100 uM.
Chain of Voltage-dependent L-type calcium channel subunit alpha-1D (Homo sapiens) (Q01668 whole entry): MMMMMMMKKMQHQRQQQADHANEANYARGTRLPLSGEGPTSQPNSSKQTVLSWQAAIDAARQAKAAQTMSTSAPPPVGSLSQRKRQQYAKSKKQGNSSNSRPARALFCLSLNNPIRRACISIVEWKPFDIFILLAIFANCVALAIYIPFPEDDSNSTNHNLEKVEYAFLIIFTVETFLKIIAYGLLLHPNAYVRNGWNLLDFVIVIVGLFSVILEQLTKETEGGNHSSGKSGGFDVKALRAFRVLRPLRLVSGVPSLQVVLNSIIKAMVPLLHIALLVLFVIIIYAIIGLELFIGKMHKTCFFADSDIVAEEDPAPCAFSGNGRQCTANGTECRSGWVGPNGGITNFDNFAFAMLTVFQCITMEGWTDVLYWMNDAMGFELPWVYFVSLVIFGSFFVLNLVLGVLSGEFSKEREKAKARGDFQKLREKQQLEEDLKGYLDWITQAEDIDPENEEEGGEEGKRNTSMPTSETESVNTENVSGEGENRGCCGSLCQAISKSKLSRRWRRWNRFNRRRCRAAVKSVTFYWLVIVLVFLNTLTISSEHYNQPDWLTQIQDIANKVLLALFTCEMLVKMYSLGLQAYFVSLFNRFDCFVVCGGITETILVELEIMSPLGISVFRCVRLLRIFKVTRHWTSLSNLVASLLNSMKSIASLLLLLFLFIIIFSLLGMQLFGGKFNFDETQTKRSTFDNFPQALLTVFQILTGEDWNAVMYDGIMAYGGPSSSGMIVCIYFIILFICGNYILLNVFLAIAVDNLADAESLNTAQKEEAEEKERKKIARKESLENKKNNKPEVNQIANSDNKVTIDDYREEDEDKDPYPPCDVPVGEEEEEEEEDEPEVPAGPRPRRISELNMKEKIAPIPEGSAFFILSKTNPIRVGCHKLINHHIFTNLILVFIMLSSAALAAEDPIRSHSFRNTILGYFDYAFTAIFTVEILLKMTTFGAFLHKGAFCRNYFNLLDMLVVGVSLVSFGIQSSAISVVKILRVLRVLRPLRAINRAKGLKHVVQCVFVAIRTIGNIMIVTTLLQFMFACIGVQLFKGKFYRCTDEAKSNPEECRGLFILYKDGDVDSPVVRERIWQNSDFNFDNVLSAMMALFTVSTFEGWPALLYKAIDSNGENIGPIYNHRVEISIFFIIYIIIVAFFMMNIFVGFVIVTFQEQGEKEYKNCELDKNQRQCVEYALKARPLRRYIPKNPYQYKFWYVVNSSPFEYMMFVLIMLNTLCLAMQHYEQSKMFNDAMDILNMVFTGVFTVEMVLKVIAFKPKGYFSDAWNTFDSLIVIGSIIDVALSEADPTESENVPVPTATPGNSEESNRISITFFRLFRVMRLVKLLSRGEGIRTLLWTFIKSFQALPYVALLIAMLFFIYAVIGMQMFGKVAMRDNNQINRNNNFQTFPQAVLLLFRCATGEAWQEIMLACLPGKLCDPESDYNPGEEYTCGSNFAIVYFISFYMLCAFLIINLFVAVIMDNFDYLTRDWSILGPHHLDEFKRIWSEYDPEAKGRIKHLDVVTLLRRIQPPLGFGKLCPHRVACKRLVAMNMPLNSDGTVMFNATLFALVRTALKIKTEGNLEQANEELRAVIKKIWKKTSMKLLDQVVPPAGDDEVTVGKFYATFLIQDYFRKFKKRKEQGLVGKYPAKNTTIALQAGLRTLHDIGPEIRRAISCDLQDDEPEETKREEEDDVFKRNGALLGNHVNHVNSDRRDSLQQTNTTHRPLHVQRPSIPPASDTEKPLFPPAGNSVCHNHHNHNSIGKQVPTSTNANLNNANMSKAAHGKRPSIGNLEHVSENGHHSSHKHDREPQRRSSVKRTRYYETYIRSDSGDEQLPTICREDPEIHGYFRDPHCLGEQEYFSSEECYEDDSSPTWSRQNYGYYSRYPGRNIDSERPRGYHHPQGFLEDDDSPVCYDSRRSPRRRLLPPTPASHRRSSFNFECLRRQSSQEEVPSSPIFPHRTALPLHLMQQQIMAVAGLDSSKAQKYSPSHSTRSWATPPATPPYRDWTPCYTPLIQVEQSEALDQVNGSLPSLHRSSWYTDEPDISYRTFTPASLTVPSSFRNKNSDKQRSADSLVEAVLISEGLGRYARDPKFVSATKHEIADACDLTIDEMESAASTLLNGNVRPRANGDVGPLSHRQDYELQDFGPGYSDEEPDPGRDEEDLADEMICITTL
Data set [11] in a line: Lipophilicity, log P of the compound. The class given is physicochemical. Particulars: octanol/water.
Data set [12] is described as follows: Half life in human liver microsomes. The data set is classed as ADME, microsome.
Data set [13] addresses T1, Calcium release-activated calcium channel protein 1. Kind of data set: Inhibition of […] Orai1-medited store operated calcium entry in human MDA-MB-231 cells at 30 uM pretreated for 15 mins followed by BAPTA addition by PBX dye based FLIPR assay relative to control. The class given is cell-based. In short, it runs like this:
as §1
Target sequence in this assay (Q96D31 whole entry, looked up): as the sequence (Q96D31 whole entry, looked up) above

Data set [14] has the same target. Kind of data set: Inhibition of […] Orai1-medited store operated calcium entry in human MDA-MB-231 cells at 300 uM pretreated for 15 mins followed by BAPTA addition by PBX dye based FLIPR assay relative to control. The class given is cell-based. The method, boiled down: as §1
Target sequence in this assay (Q96D31 whole entry, looked up): as above
Data set [15] is described as follows: Inhibition of CRAC in human Jurkat T cells assessed as increase in TG-stimulated intracellular calcium depletion measured every 8 secs by Ca2+ dye based fluorescence assay. The data set is classed as cell-based.
Data set [16] is described as follows: Inhibition of CRAC in rat RBL2H3 cells assessed blockade of IP3-induced calcium flux pretreated for 30 to 60 mins followed by IP3 addition by Qpatch analysis. The data set is classed as cell-based. Conditions: RBL-2H3.
Data set [17] addresses T1, Calcium release-activated calcium channel protein 1. Kind of data set: Inhibition of […] Orai1-medited store operated calcium entry in human MDA-MB-231 cells pretreated for 15 mins followed by BAPTA addition by PBX dye based FLIPR assay. The class given is cell-based. The method, boiled down: as §1
Target sequence in this assay (Q96D31 whole entry): as the sequence (Q96D31 whole entry, looked up) above
Data set [18] in a line: Inhibition of endoplasmic reticulum calcium channel in human MDA-MB-231 cells assessed as reduction in endoplasmic reticulum intracellular calcium release pretreated for 15 mins followed by SERCA inhibitor CPA addition measured after 700 secs by PBX dye based FLIPR assay. The class given is cell-based. The method, boiled down: as §2
Data set [19] can be described thus: Inhibition of […] in thapsigargin-stimulated human Jurkat T cells assessed as blockade of intracellular calcium flux by fluo-4-AM dye based FLIPR assay. The data set is classed as cell-based.

The structures appear in SMILES notation. Values after ≈ are worked out from the molar mass of the structure shown. Active and inactive are the calls of the source.

Experimental findings from ChEMBL document CHEMBL4118190, “An SAR study of hydroxy-trifluoromethylpyrazolines as inhibitors of Orai1-mediated store operated Ca2+ entry in MDA-MB-231 breast cancer cells using a convenient Fluorescence Imaging Plate Reader assay” (Bioorg Med Chem, 2018) are described below.

Chain of Transient receptor potential cation channel subfamily V member 1 (Rattus norvegicus) (O35433 whole entry): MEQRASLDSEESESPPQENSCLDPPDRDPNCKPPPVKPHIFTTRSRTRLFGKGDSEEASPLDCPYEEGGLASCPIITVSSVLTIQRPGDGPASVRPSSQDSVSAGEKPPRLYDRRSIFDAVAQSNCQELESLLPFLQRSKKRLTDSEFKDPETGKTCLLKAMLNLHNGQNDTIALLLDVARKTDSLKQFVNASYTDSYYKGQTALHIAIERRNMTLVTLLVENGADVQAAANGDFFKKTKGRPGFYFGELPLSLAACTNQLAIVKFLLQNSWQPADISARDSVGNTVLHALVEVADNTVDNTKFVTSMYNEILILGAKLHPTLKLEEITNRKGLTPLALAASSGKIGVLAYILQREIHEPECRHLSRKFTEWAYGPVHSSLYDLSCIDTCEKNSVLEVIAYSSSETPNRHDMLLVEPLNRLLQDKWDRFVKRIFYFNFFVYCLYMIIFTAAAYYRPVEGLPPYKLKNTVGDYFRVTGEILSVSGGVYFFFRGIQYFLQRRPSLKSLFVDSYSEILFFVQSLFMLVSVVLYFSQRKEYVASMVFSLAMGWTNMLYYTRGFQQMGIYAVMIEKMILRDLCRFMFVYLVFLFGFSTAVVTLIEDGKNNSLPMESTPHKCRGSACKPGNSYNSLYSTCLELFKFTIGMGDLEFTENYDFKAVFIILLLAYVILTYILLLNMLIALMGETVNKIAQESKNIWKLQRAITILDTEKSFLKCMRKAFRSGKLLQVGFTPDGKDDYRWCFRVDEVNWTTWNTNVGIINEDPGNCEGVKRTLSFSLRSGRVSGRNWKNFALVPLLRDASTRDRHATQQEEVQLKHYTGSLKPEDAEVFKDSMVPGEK
Chain of hERG (KCNH2) (Q12809 whole entry): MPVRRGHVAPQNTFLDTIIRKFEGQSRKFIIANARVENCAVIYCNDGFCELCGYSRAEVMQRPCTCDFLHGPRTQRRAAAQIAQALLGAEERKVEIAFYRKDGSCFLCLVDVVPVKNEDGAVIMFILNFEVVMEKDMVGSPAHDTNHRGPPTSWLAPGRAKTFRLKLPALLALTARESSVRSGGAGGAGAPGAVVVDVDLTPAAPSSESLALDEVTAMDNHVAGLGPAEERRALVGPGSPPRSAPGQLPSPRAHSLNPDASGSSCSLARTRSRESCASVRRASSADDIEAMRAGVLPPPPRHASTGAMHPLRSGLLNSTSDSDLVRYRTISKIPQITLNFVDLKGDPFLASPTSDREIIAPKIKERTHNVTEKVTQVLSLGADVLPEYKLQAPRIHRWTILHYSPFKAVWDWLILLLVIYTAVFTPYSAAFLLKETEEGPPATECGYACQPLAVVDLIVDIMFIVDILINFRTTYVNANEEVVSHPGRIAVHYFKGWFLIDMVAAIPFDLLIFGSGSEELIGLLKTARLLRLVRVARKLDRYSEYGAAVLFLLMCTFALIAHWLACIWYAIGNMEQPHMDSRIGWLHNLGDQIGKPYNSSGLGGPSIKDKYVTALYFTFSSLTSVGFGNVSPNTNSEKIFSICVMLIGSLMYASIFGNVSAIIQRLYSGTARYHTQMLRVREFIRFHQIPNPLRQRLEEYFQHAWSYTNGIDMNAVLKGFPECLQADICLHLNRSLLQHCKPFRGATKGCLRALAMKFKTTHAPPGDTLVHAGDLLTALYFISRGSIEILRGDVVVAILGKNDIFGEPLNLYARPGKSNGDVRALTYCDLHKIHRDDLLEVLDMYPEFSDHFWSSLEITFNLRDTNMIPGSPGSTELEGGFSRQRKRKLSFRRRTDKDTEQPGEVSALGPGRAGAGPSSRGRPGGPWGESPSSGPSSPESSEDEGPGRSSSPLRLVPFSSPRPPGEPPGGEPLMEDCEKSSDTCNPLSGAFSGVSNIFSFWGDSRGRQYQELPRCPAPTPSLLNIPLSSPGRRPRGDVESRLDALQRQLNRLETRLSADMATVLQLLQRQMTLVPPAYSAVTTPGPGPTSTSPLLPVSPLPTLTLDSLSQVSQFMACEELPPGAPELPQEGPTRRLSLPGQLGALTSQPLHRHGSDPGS

In the case of `COc1cccc(C2=NN(C(=O)Cc3ccccc3)C(O)(C(F)(F)F)C2)c1` (stereo not drawn), the inhibition (commonly the percentage by which the read-out fell short of the control) was 14% in [1], less than 10% with MDA-MB-231 and 36 to 37% in data set [2].
In turn, `COc1cccc(C2(O)CC(C(F)(F)F)=NN2C(=O)Cc2ccccc2)c1` (stereo not drawn) had a Stability in data set [3] of 93.2%. The molecule further displayed an inhibition at 10 µM against hERG (KCNH2) of 9.1%. Further, the inhibition result (in data set [4]; with MDA-MB-231; in data set [6]; in data set [7]; in data set [10]) was “inactive” in each case. In addition, the inhibition in data set [1] amounted to 11%; in data set [2] it was 37%. Further, the “inhibition (INH)” value in data set [5] was “Not Active”. In data set [8], the solubility (usually how much of the substance goes into solution per volume) amounted to 16.8 µg/mL (≈ 44.4 µM). Also, the half-life (usually the time needed for the level to fall by half in the phase considered) in data set [9] was determined as 3.3 min; in data set [12], 8.2 min. For the same molecule, the logP – broadly, a log measure of how a compound divides between an organic and an aqueous phase – in [11] came out at 4.4.
On to `Cc1ccccc1C1(O)CC(C(F)(F)F)=NN1C(=O)c1ccccc1` (stereo not drawn), for which the results for the inhibition (in data set [1]; with MDA-MB-231) were 20% and less than 10%, respectively.
Take `Cc1ccccc1C1=NN(C(=O)Cc2ccccc2)C(O)(C(F)(F)F)C1` (stereo not drawn): the results for the inhibition (in the data set with MDA-MB-231; in data set [13]) were less than 10% and 50%, respectively.
As for `O=C(Cc1ccccc1)N1N=C(c2ccc(N3CCOCC3)cc2)CC1(O)C(F)(F)F` (stereo not drawn), the figures for the inhibition (with MDA-MB-231; in data set [2]; in data set [14]) were less than 10%, less than 10% and 50%, respectively.
In the case of `Cc1nnsc1C(=O)Nc1ccc(-n2nc(C(F)(F)F)cc2C(F)(F)F)cc1`, the IC50 – broadly, the concentration needed to halve the response being measured – in data set [15] turned out to be 10 nM.
`CC1=C(c2cnc(NC(=O)c3c(F)cccc3F)cn2)CN(c2ncc(C)s2)CC1`: the half-inhibitory concentration (IC50) in [16] turned out to be 400 nM.
Consider `O=C(Cc1ccccc1)N1N=C(C(F)(F)F)CC1(O)c1ccccc1C(F)(F)F` (stereo not drawn), for which the IC50 was 49000 nM in data set [17] and 80000 nM in data set [18].
`O=C(Cc1ccccc1)N1N=C(c2cccc(NC(=O)C(F)(F)F)c2)CC1(O)C(F)(F)F` (stereo not drawn): the inhibition is less than 10% in the data set on MDA-MB-231 and 60% in data set [13].
Turning to `O=C(Cc1ccccc1)N1N=C(c2ccncc2)CC1(O)C(F)(F)F` (stereo not drawn), the inhibition is less than 10% in the data set with MDA-MB-231, less than 10% in data set [2] and 50% in [14].
As to `COc1ccc(OC)c(-c2ccc(NC(=O)c3ccncc3F)cc2)c1`, the IC50 in data set [19] turned out to be 1400 nM.
`CS(=O)(=O)Nc1cccc(C2=NN(C(=O)Cc3ccccc3)C(O)(C(F)(F)F)C2)c1` (stereo not drawn): the inhibition is less than 10% in the data set on MDA-MB-231 and 20% in data set [13].
For `O=C(Cc1ccccc1)N1N=C(c2cccc(F)c2)CC1(O)C(F)(F)F` (stereo not drawn) the same measures were less than 10% and 60%.
